One data set relates to Human orthopneumovirus. Put plainly: Antiviral activity against RSV A2 infected in A549 cells assessed as reduction in plaque formation incubated for 72 hrs upto 10 uM followed by viral infection at MOI of 1 for 1 hr by multicycle replication assay. Type of data set: functional, organism-based. Conditions: human respiratory syncytial virus, dose microM <=10, time 72.0 hrs. The essentials: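 A549 human lung cells were inoculated with RSV A2 at MOI 1 for 1 h, washed, then kept with inhibitor at 0.5–10 μM (0.1–2.5 μM for one compound) or without inhibitor. Supernatants were collected at 16, 24, 48 and 72 h post infection. Titres (PFU/mL) were read by plaque assay, mean ± standard deviation, n = 3.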

A short description of data set [1]: Cytotoxicity against african green monkey Vero 76 cells by Cell Titer Glo assay. Type of data set: cell-based. Conditions: chlorocebus sabaeus. On the technique in general: In ATP-based viability assays light output follows the ATP content of the culture.
For another data set, the system named is West Nile virus. Put plainly: Antiviral activity against West Nile virus infected in […] cells assessed as virus titer reduction incubated for 48 hrs by plaque assay. Type of data set: functional, organism-based. Conditions: Vero 76, 48 h. The essentials: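 Huh-7 cells infected with dengue virus type 2 (strain 16681) or West Nile virus, then cultured with inhibitor. Supernatants were collected 48 h post-infection and titrated by plaque assay on VeroE6 cells (n = 2, mean ± standard deviation). EC50 was calculated from the titer data.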

For another data set, the target named is Plasminogen (Homo sapiens, UniProt P00747). Put plainly: Inhibition pf human plasmin using Mes-Darg-Phe-Arg-AMC as substrate by fluorescence assay.
Chain of Plasminogen (P00747 97-580 limits assumed): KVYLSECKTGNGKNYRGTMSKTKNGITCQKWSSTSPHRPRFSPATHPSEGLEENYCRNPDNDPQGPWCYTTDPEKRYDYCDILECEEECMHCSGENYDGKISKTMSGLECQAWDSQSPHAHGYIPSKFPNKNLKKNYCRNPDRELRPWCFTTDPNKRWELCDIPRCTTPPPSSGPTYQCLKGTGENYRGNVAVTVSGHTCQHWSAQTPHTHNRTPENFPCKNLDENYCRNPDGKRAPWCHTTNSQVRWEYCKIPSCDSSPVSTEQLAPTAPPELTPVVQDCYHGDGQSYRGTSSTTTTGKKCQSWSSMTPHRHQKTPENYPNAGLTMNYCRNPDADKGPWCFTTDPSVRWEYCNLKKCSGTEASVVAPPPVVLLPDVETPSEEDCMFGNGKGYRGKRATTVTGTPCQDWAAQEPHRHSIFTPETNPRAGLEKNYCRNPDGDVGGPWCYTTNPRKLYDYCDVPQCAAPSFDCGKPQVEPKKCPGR
Chain of Plasminogen (P00747 581-810 limits assumed): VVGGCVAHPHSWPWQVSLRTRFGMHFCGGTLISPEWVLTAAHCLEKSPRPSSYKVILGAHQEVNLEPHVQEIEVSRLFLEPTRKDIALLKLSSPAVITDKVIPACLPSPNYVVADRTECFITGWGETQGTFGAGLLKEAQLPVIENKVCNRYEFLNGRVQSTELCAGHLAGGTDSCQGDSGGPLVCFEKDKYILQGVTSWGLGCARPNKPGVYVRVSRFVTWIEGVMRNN
The target in the next data set is Coagulation factor X (Homo sapiens, UniProt P00742). Put plainly: Inhibition of human factor Xa using Mes-Darg-Pro-Arg-AMC as flurogenic substrate by fluorescence assay.
Chain of Coagulation factor X (P00742 41-179 limits assumed): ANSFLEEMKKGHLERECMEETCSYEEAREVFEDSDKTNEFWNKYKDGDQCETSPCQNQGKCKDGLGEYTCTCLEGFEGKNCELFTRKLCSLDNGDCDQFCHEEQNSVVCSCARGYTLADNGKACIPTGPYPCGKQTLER
Chain of Coagulation factor X (P00742 235-488 limits assumed): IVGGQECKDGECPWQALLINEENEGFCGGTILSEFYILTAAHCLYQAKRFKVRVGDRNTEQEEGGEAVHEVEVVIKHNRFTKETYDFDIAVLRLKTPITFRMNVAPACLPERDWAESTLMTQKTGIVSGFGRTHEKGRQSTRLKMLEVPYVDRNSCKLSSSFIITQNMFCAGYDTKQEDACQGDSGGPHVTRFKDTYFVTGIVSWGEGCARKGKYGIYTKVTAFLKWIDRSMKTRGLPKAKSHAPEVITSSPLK
The target of another data set is Prothrombin (Bos taurus, UniProt P00735). Put plainly: Inhibition of bovine thrombin using Tos-Gly-Pro-Arg-AMC as substrate by fluorescence assay.
The next data set concerns dengue virus type 2. Put plainly: Antiviral activity against DENV-2 infected in african green monkey Vero 76 cells assessed as virus titer reduction incubated for 48 hrs by plaque assay. Type of data set: functional, organism-based.
In another data set the target is Furin (Homo sapiens, UniProt P09958). Put plainly: Inhibition of recombinant soluble human furin using Phac-Arg-Val-Arg-Arg-AMC fluorogenic substrate. The method, boiled down:
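Enzyme kinetic assay under standard conditions at pH 7.0, using recombinant soluble human furin and the fluorogenic AMC substrate. Inhibition constants were determined from the kinetics.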

Data set [2] is described as follows: Toxicity in rat assessed as mortality at 1 mg/kg, iv. Type of data set: organism-based. Conditions: in vivo.
A short description of data set [3]: Total body clearance in Sprague-Dawley rat at 1 mg/kg, iv. Type of data set: ADME, organism-based. Conditions: in vivo. The essentials:
(§1)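 Rat pharmacokinetics: single intravenous dose of 1 mg/kg or intraperitoneal dose of 2.5 mg/kg. Plasma inhibitor levels were followed over time, and half-life and total body clearance were derived for each route. Cmax and time to Cmax were also derived after intraperitoneal dosing.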

Data set [4] in a line: Half life in Sprague-Dawley rat at 1 mg/kg, iv. Type of data set: ADME, organism-based. Conditions: in vivo. The method, boiled down: as §1
Data set [5] in a line: Total body clearance in Sprague-Dawley rat at 2.5 mg/kg, ip. Type of data set: ADME, organism-based. Conditions: in vivo. The essentials: as §1
Data set [6] can be described thus: Half life in Sprague-Dawley rat at 2.5 mg/kg, ip. Type of data set: ADME, organism-based. Conditions: in vivo. The essentials: as §1
A short description of data set [7]: Cmax in Sprague-Dawley rat at 2.5 mg/kg, ip. Further details: route intraperitoneal, dose 2.5 mg/kg. Conditions: in vivo. Type of data set: ADME, organism-based. The method, boiled down: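 Rats received a single intraperitoneal dose of 2.5 mg/kg. Plasma drug levels were followed over time, and half-life, total body clearance, and peak plasma concentration with its time were derived from the concentration–time profile.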

A short description of data set [8]: Plasma concentration in Sprague-Dawley rat at 2.5 mg/kg, ip measured after 3 hrs. Type of data set: ADME, organism-based.

Calls of active or inactive are those of the source.

Chain of Furin (P09958 whole entry): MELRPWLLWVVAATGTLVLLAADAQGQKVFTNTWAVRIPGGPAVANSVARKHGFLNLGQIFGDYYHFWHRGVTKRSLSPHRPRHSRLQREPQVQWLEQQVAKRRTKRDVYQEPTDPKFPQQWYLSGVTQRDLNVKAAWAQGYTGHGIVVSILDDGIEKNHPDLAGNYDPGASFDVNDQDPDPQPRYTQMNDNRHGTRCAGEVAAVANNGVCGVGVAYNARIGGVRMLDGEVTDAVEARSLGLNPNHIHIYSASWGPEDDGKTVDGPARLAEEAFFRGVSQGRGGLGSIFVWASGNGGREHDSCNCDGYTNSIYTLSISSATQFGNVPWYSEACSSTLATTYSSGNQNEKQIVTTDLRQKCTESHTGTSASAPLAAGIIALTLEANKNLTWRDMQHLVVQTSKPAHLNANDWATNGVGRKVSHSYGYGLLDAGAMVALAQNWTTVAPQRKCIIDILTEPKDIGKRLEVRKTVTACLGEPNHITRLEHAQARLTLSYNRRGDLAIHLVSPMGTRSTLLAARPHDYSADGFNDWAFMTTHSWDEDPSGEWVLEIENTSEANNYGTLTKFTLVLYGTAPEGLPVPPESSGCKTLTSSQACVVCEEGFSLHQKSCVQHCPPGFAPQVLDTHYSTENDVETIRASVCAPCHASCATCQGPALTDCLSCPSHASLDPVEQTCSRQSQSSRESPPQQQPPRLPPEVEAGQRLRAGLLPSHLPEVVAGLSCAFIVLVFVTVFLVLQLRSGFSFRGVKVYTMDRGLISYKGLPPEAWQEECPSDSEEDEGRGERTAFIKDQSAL

For `CC(C)(C)[C@H](NC(=O)[C@H](CCONC(=N)N)NC(=O)Cc1ccc(CN)cc1)C(=O)N[C@@H](CCCCN)C(=O)NCc1ccc(C(=N)N)cc1`, the outcome with Human orthopneumovirus was inactive.
The term CC50 denotes the concentration giving 50% cytotoxicity. One may read the EC50 as the concentration that produces a half-maximal response. Usually Ki stands for the equilibrium dissociation constant of an inhibitor or competing ligand from its target. Turning to `CC(C)(C)[C@H](NC(=O)[C@H](CCCNC(=N)N)NC(=O)Cc1ccc(CNC(=N)N)cc1)C(=O)N[C@@H](CCCNC(=N)N)C(=O)NCc1ccc(C(=N)N)cc1`, the outcome in the data set on Human orthopneumovirus was Active. The CC50 in data set [1] is > 50000 nM. The EC50 in the data set on West Nile virus was determined as 910 nM; with dengue virus type 2, 760 nM. In addition, the Ki at Plasminogen, at Coagulation factor X and on Prothrombin was > 3000 nM in each case.
Turning to `CC(C)(C)[C@H](NC(=O)[C@H](CCCNC(=N)N)NC(=O)Cc1ccc(CN)cc1)C(=O)N[C@@H](CCONC(=N)N)C(=O)NCc1ccc(C(=N)N)cc1`, the Ki at Furin came out at 0.0768 nM.
The same measure, in the same setting: the same measure for `CC(C)(C)[C@H](NC(=O)[C@H](CCONC(=N)N)NC(=O)Cc1ccc(CN)cc1)C(=O)N[C@@H](CCONC(=N)N)C(=O)NCc1ccc(C(=N)N)cc1`: 0.0342 nM.
By clearance is commonly meant a measure of how efficiently the substance is removed, as volume per time. As a reminder, the half-life is the time needed for the level to fall by half in the phase considered. The term CL/F denotes clearance divided by bioavailability, as obtained after extravascular dosing. As usually defined, the Cmax is the maximum level reached in the sampled fluid or tissue. For `CC(C)(C)[C@H](NC(=O)[C@H](CCONC(=N)N)NC(=O)Cc1ccc(CNC(=N)N)cc1)C(=O)N[C@@H](CCONC(=N)N)C(=O)NCc1ccc(C(=N)N)cc1`, the result in the data set with Human orthopneumovirus was Active. For the same compound, the Activity entry in data set [2] is “Non-Toxic”. For the same compound, in data set [1], the CC50 is > 50000 nM. Moreover, in [3], the clearance was 7.37 mL/min/kg. For the same compound, the results for the EC50 in the data set with West Nile virus and in the data set on dengue virus type 2 were 1460 nM and 1500 nM, respectively. For the same compound, the half-life is 0.9 h in [4] and 1.6 h in [6]. Moreover, the CL/F in data set [5] was 4.55 mL/min/kg. The Cmax in [7] was 3160 ng/mL. In addition, in data set [8], the concentration at 3 h is > 1000 ng/mL.
As for `CC(C)(C)[C@H](NC(=O)[C@H](CCONC(=N)N)NC(=O)Cc1ccc(CNC(=N)N)cc1)C(=O)N[C@@H](CCCCN)C(=O)NCc1ccc(C(=N)N)cc1`, in the data set with Human orthopneumovirus, the result was Active. Besides, the Ki at Furin was found to be 0.0363 nM.
As for `CC(C)(C)[C@H](NC(=O)[C@H](CCCNC(=N)N)NC(=O)Cc1ccc(CNC(=N)N)cc1)C(=O)N[C@@H](CCONC(=N)N)C(=O)NCc1ccc(C(=N)N)cc1`, on Furin, the Ki turned out to be 0.0131 nM.

The record behind these values is ChEMBL document CHEMBL4680357, “The Basicity Makes the Difference: Improved Canavanine-Derived Inhibitors of the Proprotein Convertase Furin” (ACS Med Chem Lett, 2021).
